Assay results from ChEMBL document CHEMBL4004861, “Novel 2,3-disubstituted quinazoline-4(3H)-one molecules derived from amino acid linked sulphonamide as a potent malarial antifolates for DHFR inhibition” (Eur J Med Chem, 2017).
≈ marks a conversion by molar mass, not a printed value.

Tests used:
Plasmodium falciparum [1] = test: Antimalarial activity against Plasmodium falciparum; type: functional
How it was run: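 Drug stocks diluted in complete medium (RPMI 1640 plus 10% human serum) over seven dilutions, 0.0001 up to 100 mg/mL as printed. Reference antimalarials run as positive controls in every experiment. Percent inhibition at each concentration was calculated against untreated control to give IC50.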

Plasmodium falciparum [2] = test: Antimalarial activity against Plasmodium falciparum assessed as reduction in parasitic LDH activity by Malstat reagent based spectrophotometric method; type: functional
How it was run: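 Parasite lactate dehydrogenase (Malstat) read spectrophotometrically at 650 nm. Compounds were in RPMI 1640 with 10% human serum, seven dilutions.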

[3] = Selectivity index, ratio of CC50 for RBC (unknown origin) to EC50 for Plasmodium falciparum infected in RBC
How it was run: (§1)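 MTT reduction, run in parallel on infected and on normal uninfected RBC cultures and read at 565 and 690 nm. Compounds were in RPMI 1640 with 10% human serum, seven dilutions. Drug-free, parasite-free RBC cultures were set as maximum activity, with untreated, uninfected and cell-free controls. EC50 (parasite) and CC50 (RBC) were derived, and SI = CC50/EC50.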

Plasmodium falciparum [4] = test: Antimalarial activity against Plasmodium falciparum infected in RBC after 5 days by MTT assay; type: functional; how it was run: as §1
Dihydrofolate reductase = molecular target: T1, Dihydrofolate reductase (Bos taurus, UniProt P00376); test: Inhibition of bovine liver DHFR using FH2 as substrate preincubated for 2 mins followed by substrate addition in presence of NADPH
T1 sequence (P00376 whole entry): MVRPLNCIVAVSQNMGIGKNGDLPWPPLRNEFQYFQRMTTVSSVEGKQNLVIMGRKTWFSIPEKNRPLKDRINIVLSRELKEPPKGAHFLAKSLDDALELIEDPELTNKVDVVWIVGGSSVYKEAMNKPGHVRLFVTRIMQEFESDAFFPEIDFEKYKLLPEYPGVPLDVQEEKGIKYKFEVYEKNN

Vero = test: Cytotoxicity against African green monkey Vero cells assessed as reduction in cell viability up to 15 ug/ml after 72 hrs by MTT assay; type: cell-based; settings: chlorocebus sabaeus
How it was run: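 Vero cells were exposed to compounds for 72 h at 37 °C, with MTT conversion to formazan read at 540 nm. Viability was calculated relative to cells treated with 0.1% DMSO medium. Triplicate treatments; IC50 derived. Cells were tested up to 15 µg/mL.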

[5] = Selectivity index, ratio of IC50 for African green monkey Vero cells to IC50 for bovine liver DHFR
How it was run: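 Bovine liver DHFR (0.02 units) in 50 mM Tris-HCl pH 7.4 with 50 µM NADPH, compounds in DMSO at final 10⁻¹¹–10⁻⁵ M, total volume 2.0 ml. Mixture held 2 min at room temperature, then started with 25 µM FH2, and ΔA/min at 340 nm recorded. […] SI = Vero IC50 / DHFR IC50, triplicate averages.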

Q: With `COc1cc(Cc2cnc(N)nc2N)cc(OC)c1OC` [TRIMETHOPRIM] as the compound, how does the IC50 (Plasmodium falciparum [1]) read?
A: The IC50 was 0.38 µg/mL (≈ 1.31 µM).

Q: Which IC50 (Plasmodium falciparum [2]) does the source give for `CC(C)CC(NS(=O)(=O)c1ccc(N)cc1)c1nc2ccccc2c(=O)n1-c1ccc(Cl)cc1` (stereo not drawn) here?
A: The IC50 was 96.38 ppm.

Q: And the Ratio CC50/EC50 [3]?
A: The Ratio CC50/EC50 was 87.7.

Q: What about the EC50 (Plasmodium falciparum [4]) of the same compound?
A: Its EC50 is 115.61 ppm.

Q: What about the IC50 (Dihydrofolate reductase) of the same compound?
A: The IC50 was 56.3 nM.

Q: And the Activity (Vero)?
A: The Activity was “Non-Toxic”.

Q: What about the “Ratio IC50” value [5] of the same compound?
A: Its value is 535.71.

Q: What about the IC50 (Plasmodium falciparum [1]) of the same compound?
A: The IC50 was 0.068 µg/mL (≈ 0.137 µM).

Q: Which EC50 (Plasmodium falciparum [4]) does the source give for `CCN(CC)CCCC(C)Nc1ccnc2cc(Cl)ccc12` (stereo not drawn) [CHLOROQUINE] here?
A: Its EC50 is 28.97 ppm.

Q: And the IC50 (Dihydrofolate reductase)?
A: Its IC50 is 31.3 nM.

Q: For `CC(C)CC(NS(=O)(=O)c1ccc(N)cc1)c1nc2ccccc2c(=O)n1-c1ccccc1[N+](=O)[O-]` (stereo not drawn), which IC50 (Plasmodium falciparum [1]) is on record?
A: The IC50 was 0.92 µg/mL (≈ 1.81 µM).

Q: For `CCc1nc(N)nc(N)c1-c1ccc(Cl)cc1` [PYRIMETHAMINE], which IC50 (Plasmodium falciparum [1]) is on record?
A: Its IC50 is 0.25 µg/mL (≈ 1.01 µM).

Q: For `Cc1cccc(-n2c(C(CC(C)C)NS(=O)(=O)c3ccc(N)cc3)nc3ccccc3c2=O)c1` (stereo not drawn), which IC50 (Plasmodium falciparum [1]) is on record?
A: The IC50 was 1.28 µg/mL (≈ 2.69 µM).

Q: Which IC50 (Plasmodium falciparum [1]) does the source give for `COc1cccc(-n2c(C(CC(C)C)NS(=O)(=O)c3ccc(N)cc3)nc3ccccc3c2=O)c1` (stereo not drawn) here?
A: Its IC50 is 0.78 µg/mL (≈ 1.58 µM).

Q: With `CC(C)CC(NS(=O)(=O)c1ccc(N)cc1)c1nc2ccccc2c(=O)n1-c1cccc([N+](=O)[O-])c1` (stereo not drawn) as the compound, how does the IC50 (Plasmodium falciparum [1]) read?
A: Its IC50 is 0.78 µg/mL (≈ 1.54 µM).

Q: Which IC50 (Plasmodium falciparum [1]) does the source give for `CC(C)CC(NS(=O)(=O)c1ccc(N)cc1)c1nc2ccccc2c(=O)n1-c1ccc(F)cc1` (stereo not drawn) here?
A: The IC50 was 1.12 µg/mL (≈ 2.33 µM).

Q: With `CC(C)CC(NS(=O)(=O)c1ccc(N)cc1)c1nc2ccccc2c(=O)n1-c1ccccc1F` (stereo not drawn) as the compound, how does the IC50 (Plasmodium falciparum [1]) read?
A: The IC50 was 1.01 µg/mL (≈ 2.11 µM).

Q: For `Cc1ccccc1-n1c(C(CC(C)C)NS(=O)(=O)c2ccc(N)cc2)nc2ccccc2c1=O` (stereo not drawn), which IC50 (Plasmodium falciparum [1]) is on record?
A: Its IC50 is 0.72 µg/mL (≈ 1.51 µM).

Q: Which IC50 (Plasmodium falciparum [1]) does the source give for `CC(C)CC(NS(=O)(=O)c1ccc(N)cc1)c1nc2ccccc2c(=O)n1Nc1ccccc1` (stereo not drawn) here?
A: The IC50 was 1.05 µg/mL (≈ 2.2 µM).

Q: With `CC(C)CC(NS(=O)(=O)c1ccc(N)cc1)c1nc2ccccc2c(=O)n1-c1ccccc1Br` (stereo not drawn) as the compound, how does the IC50 (Plasmodium falciparum [2]) read?
A: The IC50 was 3380 ppm.

Q: And the Ratio CC50/EC50 [3]?
A: Its Ratio CC50/EC50 is 20.6.

Q: And the EC50 (Plasmodium falciparum [4])?
A: Its EC50 is 2831 ppm.

Q: What about the IC50 (Dihydrofolate reductase) of the same compound?
A: Its IC50 is 168 nM.

Q: What about the Activity (Vero) of the same compound?
A: Its Activity is “Non-Toxic”.

Q: And the “Ratio IC50” value [5]?
A: The value was 164.83.

Q: And the IC50 (Plasmodium falciparum [1])?
A: Its IC50 is 0.068 µg/mL (≈ 0.126 µM).

Q: For `COc1ccc(-n2c(C(CC(C)C)NS(=O)(=O)c3ccc(N)cc3)nc3ccccc3c2=O)cc1` (stereo not drawn), which IC50 (Plasmodium falciparum [2]) is on record?
A: Its IC50 is 8317 ppm.

Q: What about the Ratio CC50/EC50 [3] of the same compound?
A: Its Ratio CC50/EC50 is 19500.

Q: What about the EC50 (Plasmodium falciparum [4]) of the same compound?
A: The EC50 was 1009 ppm.

Q: And the IC50 (Dihydrofolate reductase)?
A: Its IC50 is 97.4 nM.

Q: And the Activity (Vero)?
A: The Activity was “Non-Toxic”.

Q: And the “Ratio IC50” value [5]?
A: The value was 312.5.

Q: And the IC50 (Plasmodium falciparum [1])?
A: The IC50 was 0.068 µg/mL (≈ 0.138 µM).

Q: Which results are given for `CC(C)CC(NS(=O)(=O)c1ccc(N)cc1)c1nc2ccccc2c(=O)n1-c1cccc(Cl)c1` (stereo not drawn)?
A: IC50 (Plasmodium falciparum [2]): 524.8 ppm; Ratio CC50/EC50 [3]: 50.6; EC50 (Plasmodium falciparum [4]): 368.97 ppm; IC50 (Dihydrofolate reductase): 72.4 nM; Activity (Vero): Non-Toxic; Ratio IC50 [5]: 416.66; IC50 (Plasmodium falciparum [1]): 0.068 µg/mL (≈ 0.137 µM)

Q: Which results are given for `CC(C)CC(NS(=O)(=O)c1ccc(N)cc1)c1nc2ccccc2c(=O)n1-c1ccc(Br)cc1` (stereo not drawn)?
A: IC50 (Plasmodium falciparum [2]): 37240 ppm; Ratio CC50/EC50 [3]: 15.3; EC50 (Plasmodium falciparum [4]): 1909 ppm; IC50 (Dihydrofolate reductase): 161 nM; Activity (Vero): Non-Toxic; Ratio IC50 [5]: 172.14; IC50 (Plasmodium falciparum [1]): 0.068 µg/mL (≈ 0.126 µM)

Q: For `CC(C)CC(NS(=O)(=O)c1ccc(N)cc1)c1nc2ccccc2c(=O)n1-c1cccc(Br)c1` (stereo not drawn), which IC50 (Plasmodium falciparum [1]) is on record?
A: The IC50 was 0.78 µg/mL (≈ 1.44 µM).

Q: For `CC(C)CC(NS(=O)(=O)c1ccc(N)cc1)c1nc2ccccc2c(=O)n1-c1ccccc1Cl` (stereo not drawn), which IC50 (Plasmodium falciparum [1]) is on record?
A: Its IC50 is 0.136 µg/mL (≈ 0.274 µM).

Q: Which IC50 (Plasmodium falciparum [1]) does the source give for `COc1ccccc1-n1c(C(CC(C)C)NS(=O)(=O)c2ccc(N)cc2)nc2ccccc2c1=O` (stereo not drawn) here?
A: Its IC50 is 0.72 µg/mL (≈ 1.46 µM).

Q: For `Cc1ccc(-n2c(C(CC(C)C)NS(=O)(=O)c3ccc(N)cc3)nc3ccccc3c2=O)cc1` (stereo not drawn), which IC50 (Plasmodium falciparum [1]) is on record?
A: Its IC50 is 0.67 µg/mL (≈ 1.41 µM).

Q: Which IC50 (Plasmodium falciparum [1]) does the source give for `CC(C)CC(NS(=O)(=O)c1ccc(N)cc1)c1nc2ccccc2c(=O)n1-c1ccccc1` (stereo not drawn) here?
A: Its IC50 is 0.68 µg/mL (≈ 1.47 µM).

Q: Which IC50 (Plasmodium falciparum [1]) does the source give for `CC(C)CC(NS(=O)(=O)c1ccc(N)cc1)c1nc2ccccc2c(=O)n1-c1ccc([N+](=O)[O-])cc1` (stereo not drawn) here?
A: The IC50 was 0.84 µg/mL (≈ 1.65 µM).
